Experimental findings from ChEMBL document CHEMBL5532704, “Exploiting thiol-functionalized benzosiloxaboroles for achieving diverse substitution patterns - synthesis, characterization and biological evaluation of promising antibacterial agents” (RSC Med Chem, 2024) are described below.

In one data set the test system is Enterococcus faecalis. The data set can be described thus: Antibacterial activity against Enterococcus faecalis ATCC 29212 assessed as diameter of inhibition zone by CLSI based disc-diffusion method. Type of data set: functional. In short, it runs like this:
(§1)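 Strains were stored at −80 °C, then subcultured twice on tryptic soy agar for 24–48 h at 30 °C before the disc-diffusion test. The result was recorded as the inhibition-zone diameter.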
For orientation: Agar diffusion results depend on both activity and mobility in agar.

Data set [1] in a line: Selectivity ratio of IC50 for cytotoxicity against human MRC5 cells assessed as inhibition of cell growth to MIC for antibacterial activity against methicillin-resistant Staphylococcus aureus NMI 1991 K assessed as inhibition of microbial growth by broth-microdilution method. Type of data set: toxicity, cell-based.
For another data set, the system named is Enterococcus faecium. The data set can be described thus: Antibacterial activity against Enterococcus faecium ATCC 6057 assessed as diameter of inhibition zone by CLSI based disc-diffusion method. Type of data set: functional. In short, it runs like this: as §1
Data set [2] in a line: Selectivity ratio of IC50 for cytotoxicity against human MRC5 cells assessed as inhibition of cell growth to MIC for antibacterial activity against methicillin-resistant Staphylococcus aureus NMI 1712 K assessed as inhibition of microbial growth by broth-microdilution method. Type of data set: toxicity, cell-based. Background: Broth dilution looks for growth in wells or tubes with falling amounts of substance.

Data set [3] can be described thus: Selectivity ratio of IC50 for cytotoxicity against human MRC5 cells assessed as inhibition of cell growth to MIC for antibacterial activity against methicillin-resistant Staphylococcus aureus NMI 2541 K assessed as inhibition of microbial growth by broth-microdilution method. It is filed as toxicity, cell-based.
A further data set concerns Staphylococcus aureus. The data set can be described thus: Antibacterial activity against methicillin-resistant Staphylococcus aureus ATCC 43300 assessed as diameter of inhibition zone by CLSI based disc-diffusion method. It is filed as functional. In a few lines: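 Disc-diffusion on standard strain subcultured twice on tryptic soy agar (24–48 h, 30 °C) after storage at −80 °C; inhibition zone diameter read; linezolid disc (0.03 mg) as reference.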

Data set [4] can be described thus: Selectivity ratio of IC50 for cytotoxicity against human MRC5 cells assessed as inhibition of cell growth to MIC for antibacterial activity against methicillin-resistant Staphylococcus aureus ATCC 43300 assessed as inhibition of microbial growth. Type of data set: toxicity, cell-based.
Data set [5] can be described thus: Selectivity ratio of IC50 for cytotoxicity against human MRC5 cells assessed as inhibition of cell growth to MIC for antibacterial activity against methicillin-resistant Staphylococcus aureus NMI 1576 K assessed as inhibition of microbial growth by broth-microdilution method. Type of data set: toxicity, cell-based.
Data set [6] is described as follows: Selectivity ratio of IC50 for cytotoxicity against human MRC5 cells assessed as inhibition of cell growth to MIC for antibacterial activity against methicillin-resistant Staphylococcus aureus NMI 664 K assessed as inhibition of microbial growth by broth-microdilution method. Type of data set: toxicity, cell-based.
In another data set the test system is Bacillus subtilis. The data set can be described thus: Antibacterial activity against Bacillus subtilis ATCC 6633 assessed as diameter of inhibition zone by CLSI based disc-diffusion method. It is filed as functional. In short, it runs like this:
as §1

In data set [7] the test system is Staphylococcus epidermidis. The data set can be described thus: Antibacterial activity against Staphylococcus epidermidis ATCC 12228 assessed as diameter of inhibition zone by CLSI based disc-diffusion method. Type of data set: functional. In a few lines:
as §1

For a further data set, the system named is Candida albicans. The data set can be described thus: Antifungal activity against Candida albicans ATCC 90028 assessed as fungal growth inhibition by broth-microdilution method. It is filed as functional. In a few lines: (§2)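 Yeasts were stored at −80 °C and subcultured twice on Sabouraud dextrose agar (24–48 h, 30 °C) to confirm viability. Growth inhibition was then measured as MIC by broth microdilution.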

In a further data set the test system is Candida parapsilosis. The data set can be described thus: Antifungal activity against Candida parapsilosis ATCC 22019 assessed as fungal growth inhibition by broth-microdilution method. Conditions: Lodderomyces parapsilosis. Type of data set: functional. In a few lines:
as §2

Data set [8] concerns Candida tropicalis. The data set can be described thus: Antifungal activity against Candida tropicalis IBA 171 assessed as fungal growth inhibition by broth-microdilution method. Type of data set: functional. In short, it runs like this: as §2
In data set [9] the test system is Meyerozyma guilliermondii. The data set can be described thus: Antifungal activity against Candida guilliermondii IBA 155 assessed as fungal growth inhibition by broth-microdilution method. Type of data set: functional. In short, it runs like this: as §2
A further data set deals with Saccharomyces cerevisiae. The data set can be described thus: Antifungal activity against Saccharomyces cerevisiae ATCC 9763 assessed as fungal growth inhibition by broth-microdilution method. It is filed as functional. In a few lines:
as §2

Data set [10] deals with Candida tropicalis. The data set can be described thus: Antifungal activity against Candida tropicalis ATCC 750 assessed as fungal growth inhibition by broth-microdilution method. It is filed as functional. In a few lines:
as §2

A further data set concerns Pichia kudriavzevii. The data set can be described thus: Antifungal activity against Candida krusei ATCC 6258 assessed as fungal growth inhibition by broth-microdilution method. It is filed as functional. In a few lines: as §2

≈ marks a conversion by molar mass, not a printed value.

For `C[Si]1(C)OB(O)c2cc(F)c(SCCS(=O)(=O)c3ccccc3)c(F)c21`, the results for the “diameter of the inhibition zone (DIZ)” value in the data set on Enterococcus faecalis, in the data set with Enterococcus faecium and in the data set on Staphylococcus aureus were 14 mm, 15 mm and 28 mm, respectively. The selectivity ratio in [1], in data set [2], in data set [3], in data set [4], in data set [5] and in data set [6] was 19.5 in each case.

With `C[Si]1(C)OB(O)c2cc(F)c(S(=O)(=O)N3CCOCC3)c(F)c21`, in the data set on Bacillus subtilis, the “diameter of the inhibition zone (DIZ)” value amounted to 12 mm.

Consider `CC(=O)CSc1ccc2c(c1F)[Si](C)(C)OB2O`, for which the “diameter of the inhibition zone (DIZ)” value in the data set on Enterococcus faecalis came out at 16 mm; in the data set with Bacillus subtilis, 24 mm; in [7] it was 23 mm. Moreover, the selectivity ratio in data set [1], in data set [2], in [3], in data set [4], in data set [5] and in data set [6] was over 32 in each case.

Take `C[Si]1(C)OB(O)c2ccc(S)c(F)c21`: the “diameter of the inhibition zone (DIZ)” value in the data set with Enterococcus faecium was 18 mm; in the data set with Bacillus subtilis, 23 mm.

`C[Si]1(C)OB(O)c2ccc(SC3CC(=O)N(c4ccc(F)cc4)C3=O)c(F)c21` (stereo not drawn): the MIC (usually the least concentration at which growth counts as inhibited) in the data set on Candida albicans was over 12.5 µg/mL; in the data set with Candida parapsilosis it was over 12.5 µg/mL; with Candida tropicalis [8], over 12.5 µg/mL; in [9], over 12.5 µg/mL; in the data set with Saccharomyces cerevisiae it was 6.25 µg/mL (≈ 14.9 µM); in the data set with Candida tropicalis [10] it was over 12.5 µg/mL. In addition, the MIC in the data set with Pichia kudriavzevii is over 12.5 µg/mL. In addition, the “diameter of the inhibition zone (DIZ)” value in the data set with Enterococcus faecalis came out at 20 mm; in the data set with Enterococcus faecium, 22 mm; with Staphylococcus aureus it was 21 mm; in data set [7], 21 mm. In addition, in data set [4], the selectivity ratio was 5.8.

Consider `C[Si]1(C)OB(O)c2cc(F)c(SC3CC(=O)N(c4ccc(F)cc4)C3=O)c(F)c21` (stereo not drawn), for which the MIC with Candida albicans was over 12.5 µg/mL; in the data set on Candida parapsilosis it was over 12.5 µg/mL; with Candida tropicalis [8], over 12.5 µg/mL; in [9] it was over 12.5 µg/mL; in the data set on Saccharomyces cerevisiae, 6.25 µg/mL (≈ 14.3 µM); in the data set with Candida tropicalis [10], over 12.5 µg/mL. In addition, the minimal inhibitory concentration (MIC) with Pichia kudriavzevii is over 12.5 µg/mL. The “diameter of the inhibition zone (DIZ)” value with Staphylococcus aureus is listed as 24 mm. In data set [4], the selectivity ratio stood at 2.7.

For `C[Si]1(C)OB(O)c2cc(F)c(SCCC(=O)Nc3ncccn3)c(F)c21`, the “diameter of the inhibition zone (DIZ)” value was found to be 13 mm in the data set on Enterococcus faecalis, 12 mm in the data set with Staphylococcus aureus, 15 mm in the data set with Bacillus subtilis and 11 mm in data set [7].

Take `COC(=O)CCSc1ccc2c(c1F)[Si](C)(C)OB2O`: the “diameter of the inhibition zone (DIZ)” value was 24 mm in the data set on Staphylococcus aureus, 23 mm with Bacillus subtilis and 22 mm in [7].

In the case of `C[Si]1(C)OB(O)c2ccc(SCCC(=O)OCCCCCC[n+]3ccccc3)c(F)c21.O=S(=O)([O-])C(F)(F)F`, the “diameter of the inhibition zone (DIZ)” value is reported as 12 mm in the data set on Enterococcus faecalis; 12 mm in the data set with Enterococcus faecium; 18 mm in the data set on Staphylococcus aureus; 19 mm with Bacillus subtilis; 21 mm in data set [7].

As to `C[Si]1(C)OB(O)c2cc(F)c(SC3CC(=O)N(c4ccc(Br)c(C(F)(F)F)c4)C3=O)c(F)c21` (stereo not drawn), the MIC (in the data set on Candida albicans; in the data set with Candida parapsilosis; in the data set on Candida tropicalis [8]; in [9]; with Candida tropicalis [10]; with Pichia kudriavzevii) was over 12.5 µg/mL in each case. Besides, the “diameter of the inhibition zone (DIZ)” value (in the data set with Enterococcus faecalis; in the data set with Enterococcus faecium; in data set [7]) was 18 mm each time. Further, in data set [4], the selectivity ratio was found to be 1.5.

As to `C[Si]1(C)OB(O)c2ccc(SCC(=O)c3ccccc3)c(F)c21`, the “diameter of the inhibition zone (DIZ)” value in the data set with Enterococcus faecalis and with Enterococcus faecium was 17 mm in each case. The selectivity ratio came to 80.8 in data set [1]; 40.4 in data set [2]; 80.8 in data set [3]; 40.4 in data set [4]; 40.4 in [5]; 40.4 in [6].

Turning to `C[Si]1(C)OB(O)c2ccc(SC(=O)c3ccc(C(F)(F)F)cc3)c(F)c21`, the MIC is over 12.5 µg/mL in the data set on Candida albicans; over 12.5 µg/mL with Candida parapsilosis; over 12.5 µg/mL in the data set on Candida tropicalis [8]; over 12.5 µg/mL in data set [9]; 6.25 µg/mL (≈ 15.6 µM) with Saccharomyces cerevisiae; over 12.5 µg/mL in the data set on Candida tropicalis [10]. The MIC in the data set with Pichia kudriavzevii was over 12.5 µg/mL. In addition, the selectivity ratio in [1] stood at 4.5; in data set [2], 8.9; in data set [3], 8.9; in [4], 8.9; in [5], 4.5; in data set [6], 8.9. Besides, the results for the “diameter of the inhibition zone (DIZ)” value (in the data set with Enterococcus faecium; with Bacillus subtilis; in data set [7]) were 12 mm, 15 mm and 16 mm, respectively.

For `C[Si]1(C)OB(O)c2cc(F)c(SCCC(=O)OCCCCCC[n+]3ccccc3)c(F)c21.O=S(=O)([O-])C(F)(F)F`, the “diameter of the inhibition zone (DIZ)” value in the data set on Staphylococcus aureus was found to be 17 mm.

As to `C[Si]1(C)OB(O)c2cc(F)c(S)c(F)c21`, the entries for the “diameter of the inhibition zone (DIZ)” value (in the data set with Enterococcus faecium; in the data set on Bacillus subtilis; in [7]) were 24 mm, 22 mm and 24 mm, respectively.

Consider `Cc1cc(NC(=O)CCSc2c(F)cc3c(c2F)[Si](C)(C)OB3O)no1`, for which the “diameter of the inhibition zone (DIZ)” value was found to be 12 mm with Enterococcus faecalis; 14 mm in the data set with Enterococcus faecium; 14 mm in the data set on Staphylococcus aureus; 17 mm in the data set on Bacillus subtilis; 13 mm in data set [7].

Take `C[Si]1(C)OB(O)c2ccc(SC3CC(=O)N(c4ccc(Br)c(C(F)(F)F)c4)C3=O)c(F)c21` (stereo not drawn): the MIC (in the data set on Candida albicans; with Candida parapsilosis; in the data set on Candida tropicalis [8]; in data set [9]; in the data set with Candida tropicalis [10]; with Pichia kudriavzevii) was over 12.5 µg/mL each time. Moreover, the “diameter of the inhibition zone (DIZ)” value in the data set on Enterococcus faecalis is recorded as 17 mm. Further, the selectivity ratio in data set [4] is 5.6.

As to `C[Si]1(C)OB(O)c2cc(F)c(SCCC(=O)Nc3cnccn3)c(F)c21`, the “diameter of the inhibition zone (DIZ)” value in the data set with Enterococcus faecalis amounted to 13 mm; in the data set with Enterococcus faecium it was 15 mm; with Staphylococcus aureus, 25 mm; in the data set on Bacillus subtilis it was 19 mm; in data set [7] it was 22 mm.

`C[Si]1(C)OB(O)c2ccc(SCCS(=O)(=O)c3ccccc3)c(F)c21`: the “diameter of the inhibition zone (DIZ)” value with Enterococcus faecalis was 15 mm; with Bacillus subtilis it was 21 mm; in data set [7] it was 22 mm.

For `C[Si]1(C)OB(O)c2cc(F)c(S(=O)(=O)Nc3ccc(F)cc3)c(F)c21`, the results for the “diameter of the inhibition zone (DIZ)” value (in the data set with Staphylococcus aureus; in [7]) were 16 mm and 19 mm, respectively. Also, the selectivity ratio in data set [4] amounted to 0.7.

For `C[Si]1(C)OB(O)c2cc(F)c(SCCC(=O)N3CCOCC3)c(F)c21`, the “diameter of the inhibition zone (DIZ)” value turned out to be 14 mm with Bacillus subtilis and 19 mm in data set [7].

`C[Si]1(C)OB(O)c2cc(F)c(SCCC(N)=O)c(F)c21`: the “diameter of the inhibition zone (DIZ)” value in the data set with Enterococcus faecalis is 12 mm; with Enterococcus faecium it was 12 mm; in the data set on Bacillus subtilis it was 15 mm; in data set [7], 19 mm.

`C[Si]1(C)OB(O)c2cc(F)c(S(=O)(=O)Cl)c(F)c21`: the “diameter of the inhibition zone (DIZ)” value is given as 15 mm in the data set with Bacillus subtilis and 13 mm in [7].

`CC(=O)NC[C@H]1CN(c2ccc(N3CCOCC3)c(F)c2)C(=O)O1` [LINEZOLID]: the “diameter of the inhibition zone (DIZ)” value in the data set with Enterococcus faecalis is recorded as 15 mm; with Enterococcus faecium, 14 mm; in the data set with Bacillus subtilis, 30 mm; in data set [7], 26 mm.
